Test results: ChEMBL document CHEMBL3872205, “Design, synthesis and evaluation of novel potent angiotensin II receptor 1 antagonists” (Eur J Med Chem, 2016)

Tests used:
Rattus norvegicus = test: Antihypertensive activity in spontaneous hypertensive rat model assessed as reduction in mean blood pressure at 15 mg/kg, po after 4 hrs; assay type: functional
In short: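 Male SHRs (250 ± 20 g) were randomized, 6 per group. Compound was suspended in 0.5% sodium carboxymethyl cellulose and given orally; vehicle-only negative control. Mean blood pressure was calculated as (SBP − DBP)/3 + DBP from systolic and diastolic readings over the time course. Data are mean ± SD, with p < 0.05 taken as significant.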

[1] = AUC (0 to infinity) in Wistar rat plasma at 10 mg/kg, po by HPLC analysis; assay type: ADME, organism-based; parameters: dose 10 mg/kg, route oral, time infinity
In short: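 Male Wistar rats (180 ± 20 g, n = 6 per group) got one oral dose. Heparinized blood was taken by retro-orbital puncture before dosing and at 0.5–72 h. Plasma was spun at 4000 × g, 4 °C, 10 min, spiked with internal standard and protein-precipitated with acetonitrile. Analysis was reverse-phase C18 HPLC (0.02 mol/L KH2PO4 55%/acetonitrile 45%, 1.0 mL/min). Calibration used 0.1–10 µg/mL, peak-height ratio, weighting concentration^-2.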

[2] = Half life in Wistar rat plasma at 15 mg/kg, po by HPLC analysis; assay type: ADME, organism-based
[3] = Tmax in Wistar rat plasma at 15 mg/kg, po by HPLC analysis; assay type: ADME, organism-based
In short: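 Male Wistar rats (180 ± 20 g), 6 per dose group, each given a single oral dose. Blood was drawn by retro-orbital puncture into heparin at predose and at 0.5, 1, 2, 4, 6, 8, 12, 24, 48 and 72 h, then spun at 4000 × g and 4 °C. Plasma with internal standard was acetonitrile-precipitated, filtered and run on reverse-phase C18 HPLC (0.02 mol/L KH2PO4 55% / acetonitrile 45%, 1.0 mL/min). Calibration standards were 0.1–10 µg/mL, fitted by peak-height ratio with 1/conc² weighting.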

[4] = Cmax in Wistar rat plasma at 10 mg/kg, po by HPLC analysis; assay type: ADME, organism-based; parameters: dose 10 mg/kg, route oral
[5] = Cmax in Wistar rat plasma at 15 mg/kg, po by HPLC analysis; assay type: ADME, organism-based; parameters: dose 15 mg/kg, route oral
[6] = AUC (0 to 72 hrs) in Wistar rat Heart at 15 mg/kg, po by HPLC analysis; assay type: ADME, organism-based; parameters: time < 72 hr, dose 15 mg/kg, route oral
In short: (§1)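 Wistar rats (180 ± 20 g) were dosed orally at 10, 15 or 30 mg/kg. Heart, liver, spleen, lung, kidney and brain were collected at 0–72 h (n = 6 per point). Tissue was rinsed, blotted and homogenized in saline (0.25 g/1 mL), then spun at 10,000 × g. Supernatant was methanol-extracted, dried under nitrogen at 50 °C, reconstituted in methanol and run on C18 HPLC (acetonitrile 60%/water 40%, 1.0 mL/min).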

[7] = MRT (0 to 72 hrs) in Wistar rat Heart at 15 mg/kg, po by HPLC analysis; assay type: ADME, organism-based
In short: (§2)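 Tissue distribution in male Wistar rats given oral 10, 15 or 30 mg/kg; heart, liver, spleen, lung, kidney and brain collected predose and 0.5–72 h post-dose (n = 6 per time). Tissue rinsed in saline, homogenised 0.25 g/1 mL saline, methanol extraction, dried under nitrogen, reconstituted in methanol. Analysis by reverse-phase C18 HPLC, acetonitrile/water 60:40, 1.0 mL/min, ambient temperature.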

[8] = MRT (0 to infinity) in Wistar rat Heart at 10 mg/kg, po by HPLC analysis; assay type: ADME, organism-based
In short: (§3)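 Male Wistar rats (180 ± 20 g) received a single oral dose of 10, 15 or 30 mg/kg. Tissues were collected at 0, 0.5, 1, 2, 4, 6, 8, 12, 24, 48 and 72 h (n = 6 per point). Samples of 0.25 g were rinsed, then homogenized in saline (0.25 g/1 mL) and centrifuged at 10,000 × g. Supernatant was methanol-extracted, dried under nitrogen at 50 °C and reconstituted in methanol. Analysis was by C18 HPLC (acetonitrile 60% / water 40%, 1.0 mL/min).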

[9] = MRT (0 to infinity) in Wistar rat Heart at 15 mg/kg, po by HPLC analysis; assay type: ADME, organism-based; in short: as §3
[10] = Half life in Wistar rat Heart at 30 mg/kg, po by HPLC analysis; assay type: ADME, organism-based; in short: as §2
[11] = Tmax in Wistar rat Heart at 10 mg/kg, po by HPLC analysis; assay type: ADME, organism-based; in short: as §3
[12] = Cmax in Wistar rat heart at 10 mg/kg, po by HPLC analysis; assay type: ADME, organism-based; parameters: dose 10 mg/kg, route oral; in short: as §2
[13] = AUC (0 to infinity) in Wistar rat liver at 15 mg/kg, po by HPLC analysis; assay type: ADME, organism-based; parameters: dose 15 mg/kg, route oral, time infinity; in short: as §1
[14] = MRT (0 to 72 hrs) in Wistar rat liver at 30 mg/kg, po by HPLC analysis; assay type: ADME, organism-based; in short: as §3
[15] = Tmax in Wistar rat liver at 30 mg/kg, po by HPLC analysis; assay type: ADME, organism-based; in short: as §3
[16] = Cmax in Wistar rat liver at 30 mg/kg, po by HPLC analysis; assay type: ADME, organism-based; parameters: dose 30 mg/kg, route oral; in short: as §2
[17] = AUC (0 to 72 hrs) in Wistar rat spleen at 10 mg/kg, po by HPLC analysis; assay type: ADME, organism-based; parameters: dose 10 mg/kg, time < 72 hr, route oral; in short: as §1
[18] = AUC (0 to infinity) in Wistar rat spleen at 30 mg/kg, po by HPLC analysis; assay type: ADME, organism-based; parameters: dose 30 mg/kg, route oral, time infinity; in short: as §1
[19] = Half life in Wistar rat spleen at 15 mg/kg, po by HPLC analysis; assay type: ADME, organism-based; in short: as §2
[20] = Tmax in Wistar rat spleen at 15 mg/kg, po by HPLC analysis; assay type: ADME, organism-based
[21] = Cmax in Wistar rat spleen at 15 mg/kg, po by HPLC analysis; assay type: ADME, organism-based; parameters: dose 15 mg/kg, route oral; in short: as §2
[22] = AUC (0 to infinity) in Wistar rat lung at 10 mg/kg, po by HPLC analysis; assay type: ADME, organism-based; parameters: dose 10 mg/kg, time infinity, route oral; in short: as §1
[23] = AUC (0 to infinity) in Wistar rat lung at 30 mg/kg, po by HPLC analysis; assay type: ADME, organism-based; parameters: dose 30 mg/kg, route oral, time infinity; in short: as §1
[24] = Tmax in Wistar rat lung at 10 mg/kg, po by HPLC analysis; assay type: ADME, organism-based; in short: as §3
[25] = AUC (0 to infinity) in Wistar rat kidney at 15 mg/kg, po by HPLC analysis; assay type: ADME, organism-based; parameters: dose 15 mg/kg, time infinity, route oral; in short: as §1
[26] = MRT (0 to 72 hrs) in Wistar rat kidney at 10 mg/kg, po by HPLC analysis; assay type: ADME, organism-based; in short: as §2
[27] = MRT (0 to 72 hrs) in Wistar rat kidney at 15 mg/kg, po by HPLC analysis; assay type: ADME, organism-based; in short: as §2
[28] = Tmax in Wistar rat kidney at 10 mg/kg, po by HPLC analysis; assay type: ADME, organism-based; in short: as §3
[29] = Tmax in Wistar rat kidney at 15 mg/kg, po by HPLC analysis; assay type: ADME, organism-based; in short: as §3
[30] = AUC (0 to infinity) in Wistar rat brain at 10 mg/kg, po by HPLC analysis; assay type: ADME, organism-based; parameters: dose 10 mg/kg, route oral, time infinity; in short: as §1
[31] = AUC (0 to infinity) in Wistar rat brain at 15 mg/kg, po by HPLC analysis; assay type: ADME, organism-based; parameters: dose 15 mg/kg, time infinity, route oral; in short: as §1
[32] = MRT (0 to 72 hrs) in Wistar rat brain at 15 mg/kg, po by HPLC analysis; assay type: ADME, organism-based; in short: as §2
[33] = Toxicity in ICR mouse assessed as mortality at 1200 mg/kg, ig after 2 weeks; assay type: organism-based; settings: in vivo, po
[34] = Toxicity in ICR mouse assessed as mortality at 1875 mg/kg, ig after 2 weeks; assay type: organism-based; settings: in vivo, po

## CCCCC1=NC2(CCCC2)C(=O)N1Cc1ccc2c(ccn2-c2ccccc2-c2nnn[nH]2)c1
Rattus norvegicus
  Activity: 40.62 mmHg
[1]
  AUC(0-inf): 6690 ng·h/mL
[2]
  half-life: 9.03 h
[3]
  Tmax: 4.33 h
[4]
  Cmax: 856 ng/mL
[5]
  Cmax: 2950 ng/mL
[6]
  AUC(0-t) at 72 h: 5840 ng·h/mL
[7]
  MRT last: 16.9 h
[8]
  MRT inf: 12 h
[9]
  MRT inf: 23.9 h
[10]
  half-life: 20.2 h
[11]
  Tmax: 4 h
[12]
  Cmax: 105 ng/mL
[13]
  AUC(0-inf): 23500 ng·h/mL
[14]
  MRT last: 6.3 h
[15]
  Tmax: 4 h
[16]
  Cmax: 2000 ng/mL
[17]
  AUC(0-t) at 72 h: 9470 ng·h/mL
[18]
  AUC(0-inf): 21000 ng·h/mL
[19]
  half-life: 7.57 h
[20]
  Tmax: 1.5 h
[21]
  Cmax: 2360 ng/mL
[22]
  AUC(0-inf): 745 ng·h/mL
[23]
  AUC(0-inf): 2410 ng·h/mL
[24]
  Tmax: 2 h
[25]
  AUC(0-inf): 7690 ng·h/mL
[26]
  MRT last: 21 h
[27]
  MRT last: 19.4 h
[28]
  Tmax: 1.17 h
[29]
  Tmax: 2.33 h
[30]
  AUC(0-inf): 346 ng·h/mL
[31]
  AUC(0-inf): 1180 ng·h/mL
[32]
  MRT last: 11.6 h
[33]
  mortality at 336 h: 0%
[34]
  mortality at 336 h: 60%
